# Laboratory results from ChEMBL document CHEMBL4699542, “Design and synthesis of novel methoxypyridine-derived gamma-secretase modulators” (Bioorg Med Chem, 2020).
# Experiments:
# [1] = Drug metabolism in CD-1 mouse liver; type: ADME, tissue-based; details: read-out: Drug metabolism
# Outline: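 Test compound at 1 μM incubated 30 min with human, rat or mouse liver microsomes (1 mg/mL); parent remaining expressed as %.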
# [2] = Half life in CD-1 mouse at 1 mg/kg, iv administered as single dose measured up to 24 hrs; type: ADME, organism-based; details: CD-1, mouse, in vivo
# Outline: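 Male CD-1 mice, 6–8 weeks old, single dose by tail vein (1 mg/kg, 3% NMP/45% PEG300/12% ethanol/40% water) or oral gavage (5 mg/kg, 5% NMP/95% PEG300). Retro-orbital plasma sampled 0.083 (iv only) to 24 h, n=3/timepoint, and analysed by HPLC/MS/MS. Non-compartmental analysis. Half-life taken from the terminal phase using ≥3 non-zero points after Tmax.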
# [3] = Oral bioavailability in CD-1 mouse at 5 mg/kg administered as single dose measured up to 24 hrs; type: ADME, organism-based; details: in vivo
# Outline: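 CD-1 mouse PK after single iv (1 mg/kg) and oral gavage (5 mg/kg) dosing, with plasma sampled to 24 h (n=3/timepoint) and measured by HPLC/MS/MS. F(%) = (AUC0-inf po × Dose iv)/(AUC0-inf iv × Dose po) × 100.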
SMILES,metabolised [1] [%],half-life [2] [min],F [3] [%]
COc1nc(-c2csc(Nc3c4c(nn3CCF)CCCC4)n2)ccc1-n1cnc(C)c1,60,,
CCn1nc2c(c1Nc1nc(-c3ccc(-n4cnc(C)c4)c(OC)n3)cs1)CCC2,,42,66
